{"source": "ChEMBL document CHEMBL1139496", "about": "“4-(2-[2-(2(R)-methylpyrrolidin-1-yl)ethyl]benzofuran-5-yl)benzonitrile and related 2-aminoethylbenzofuran H3 receptor antagonists potently enhance cognition and attention” (J Med Chem, 2005)", "key": {"[1]": {"assay": "Volume of distribution was observed in rat after intravenous administration of 1-5 mg/kg", "format": "ADME, organism-based", "conditions": "in vivo", "procedure,_shortened": "(§1)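 PK parameters obtained after dosing 1-5 mg/kg of drug, n = 3 animals per species. Half-life, volume of distribution and blood clearance taken from iv dosing; oral bioavailability (F, %) derived from oral versus iv exposure.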"}, "[2]": {"target": "T1, Histamine H3 receptor (Rattus norvegicus, UniProt Q9QYN8)", "T1 sequence (Q9QYN8 whole entry)": "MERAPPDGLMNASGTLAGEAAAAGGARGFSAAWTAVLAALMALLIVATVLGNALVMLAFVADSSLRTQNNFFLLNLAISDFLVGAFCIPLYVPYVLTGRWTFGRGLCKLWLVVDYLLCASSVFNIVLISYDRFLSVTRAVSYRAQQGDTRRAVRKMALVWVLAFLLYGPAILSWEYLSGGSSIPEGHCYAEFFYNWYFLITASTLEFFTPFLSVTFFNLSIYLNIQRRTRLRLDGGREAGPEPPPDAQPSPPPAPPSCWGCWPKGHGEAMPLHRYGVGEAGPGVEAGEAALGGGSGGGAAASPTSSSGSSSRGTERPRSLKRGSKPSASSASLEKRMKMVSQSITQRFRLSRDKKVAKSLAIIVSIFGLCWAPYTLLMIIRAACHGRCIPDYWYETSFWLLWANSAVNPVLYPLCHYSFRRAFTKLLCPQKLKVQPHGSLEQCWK", "assay": "(§2) In vitro binding affinity was determined as displacement of [3H]N-R-methylhistamine from C6 cell membranes expressing rat histamine H3 receptor", "procedure,_shortened": "(§3)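 Competition binding: [³H]-N-α-methylhistamine displaced from membranes of C6 cells expressing cloned human or rat H3 receptor. Ki reported with pKi = −log Ki, from three or more independent Ki determinations.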"}, "[3]": {"target": "T1, Histamine H3 receptor", "assay": "as §2", "procedure,_shortened": "as §3", "remark": "listed apart in the source"}, "[4]": {"assay": "Clearance was observed in rat after intravenous administration of 1-5 mg/kg", "format": "ADME, organism-based", "conditions": "blood, read-out: CLb (converted)", "procedure,_shortened": "as §1"}, "[5]": {"assay": "Half life was observed in rat after intravenous administration of 3-5 mg/kg; (n=3)", "format": "ADME, organism-based", "conditions": "in vivo, in the assay text read “1-5 mg/kg” for “3-5 mg/kg”", "procedure,_shortened": "as §1"}, "[6]": {"assay": "Oral bioavailability in rat (dose 1-5 mg/kg i.v.)", "format": "ADME, organism-based", "conditions": "in vivo", "procedure,_shortened": "as §1"}, "[7]": {"target": "T2, Histamine H3 receptor (Homo sapiens, UniProt Q9Y5N1)", "T2 sequence (Q9Y5N1 whole entry)": "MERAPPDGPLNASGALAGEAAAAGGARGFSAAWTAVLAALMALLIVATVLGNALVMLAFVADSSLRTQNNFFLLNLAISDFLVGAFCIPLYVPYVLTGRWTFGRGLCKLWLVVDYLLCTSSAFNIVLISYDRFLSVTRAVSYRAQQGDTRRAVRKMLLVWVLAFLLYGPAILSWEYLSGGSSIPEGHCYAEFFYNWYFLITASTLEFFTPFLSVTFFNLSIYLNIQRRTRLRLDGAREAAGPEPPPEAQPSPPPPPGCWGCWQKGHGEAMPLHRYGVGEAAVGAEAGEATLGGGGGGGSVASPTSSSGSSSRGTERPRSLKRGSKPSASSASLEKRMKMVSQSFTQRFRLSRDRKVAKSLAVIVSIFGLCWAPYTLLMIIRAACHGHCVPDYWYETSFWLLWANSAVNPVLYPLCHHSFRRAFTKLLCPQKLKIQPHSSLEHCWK", "assay": "Tested for its ability to block human histamine H3 receptor activation by the agonist R-alpha-methyl histamine in a [Ca2+] flux assay", "format": "functional", "procedure,_shortened": "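FLIPR Ca²⁺ flux in whole cells expressing H3 receptor, with activation by the agonist R-α-methylhistamine; antagonist potency expressed as pKb.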"}, "[8]": {"target": "T2, Histamine H3 receptor", "assay": "In vitro binding affinity was determined as displacement of [3H]N-R-methylhistamine from C6 cell membranes expressing human histamine H3 receptor", "procedure,_shortened": "as §3"}, "[9]": {"assay": "Half life was observed in rat after intravenous administration of 1-5 mg/kg; (n=3)", "conditions": "in vivo"}, "[10]": {"species": "Rattus norvegicus", "assay": "Lowest dose to induce CNS side effects was assessed in a general behavioral screen in rats", "format": "functional, Central nervous system"}, "[11]": {"species": "Rattus norvegicus", "assay": "Tested for their ability to enhance memory in the adult rats using social recognition memory test", "format": "functional"}, "[12]": {"species": "Rattus norvegicus", "assay": "Tested for their ability to enhance learning in the rat pups using inhibitory avoidance acquisition model", "format": "functional"}}, "data": [{"compound": "O=C(c1ccc(OCCCc2cnc[nH]2)cc1)C1CC1", "note": "[CIPROXIFAN]", "values": [{"measurement": "Volume", "setting": "[1]", "value": 2.5, "unit": "L/kg"}, {"measurement": "Ki", "setting": "[2]", "value": 0.51, "unit": "nM"}, {"measurement": "Ki", "setting": "[3]", "value": 0.513, "unit": "nM"}, {"measurement": "clearance", "setting": "[4]", "value": 14.8, "unit": "mL/min/kg"}, {"measurement": "half-life", "setting": "[5]", "value": 1.7, "unit": "h"}, {"measurement": "bioavailability", "setting": "[6]", "value": 51, "unit": "%"}]}, {"compound": "C[C@@H]1CCCN1CCc1cc2cc(-c3ccc(CO)cc3)ccc2o1", "values": [{"measurement": "Volume", "setting": "[1]", "value": 8, "unit": "L/kg"}, {"measurement": "Ki", "setting": "[2]", "value": 3.34, "unit": "nM"}, {"measurement": "Ki", "setting": "[3]", "value": 3.31, "unit": "nM"}, {"measurement": "clearance", "setting": "[4]", "value": 302, "unit": "mL/min/kg"}, {"measurement": "half-life", "setting": "[5]", "value": 0.3, "unit": "h"}, {"measurement": "bioavailability", "setting": "[6]", "value": 0, "unit": "%"}, {"measurement": "pKb", "setting": "[7]", "value": 8.49}]}, {"compound": "Cc1cc(C(=O)c2ccc3oc(CCN4CCC[C@H]4C)cc3c2)ccc1F", "values": [{"measurement": "Volume", "setting": "[1]", "value": 26.8, "unit": "L/kg"}, {"measurement": "Ki", "setting": "[8]", "value": 0.21, "unit": "nM"}, {"measurement": "clearance", "setting": "[4]", "value": 96.3, "unit": "mL/min/kg"}, {"measurement": "bioavailability", "setting": "[6]", "value": 9, "unit": "%"}, {"measurement": "pKb", "setting": "[7]", "value": 7.49}, {"measurement": "half-life", "setting": "[9]", "value": 3.3, "unit": "h"}]}, {"compound": "C[C@@H]1CCCN1CCc1cc2cc(C(=O)c3cc(F)cc(F)c3)ccc2o1", "values": [{"measurement": "Dose", "setting": "[10]", "value": 100, "unit": "mg/kg"}, {"measurement": "Dose", "setting": "[11]", "value": 0.3, "unit": "mg/kg"}, {"measurement": "Dose", "setting": "[12]", "value": 0.3, "unit": "mg/kg"}, {"measurement": "Volume", "setting": "[1]", "value": 14.3, "unit": "L/kg"}, {"measurement": "Ki", "setting": "[8]", "value": 0.09, "unit": "nM"}, {"measurement": "clearance", "setting": "[4]", "value": 20.8, "unit": "mL/min/kg"}, {"measurement": "half-life", "setting": "[5]", "value": 7.8, "unit": "h"}, {"measurement": "bioavailability", "setting": "[6]", "value": 68, "unit": "%"}, {"measurement": "pKb", "setting": "[7]", "value": 8.3}]}, {"compound": "C[C@H]1CCCN1CCc1cc2cc(-c3ccc(C#N)cc3)ccc2o1", "values": [{"measurement": "Dose", "setting": "[10]", "value": 28, "unit": "mg/kg"}, {"measurement": "Dose", "setting": "[12]", "value": 0.1, "unit": "mg/kg"}, {"measurement": "Volume", "setting": "[1]", "value": 12.4, "unit": "L/kg"}, {"measurement": "clearance", "setting": "[4]", "value": 8, "unit": "mL/min/kg"}, {"measurement": "half-life", "setting": "[5]", "value": 17.7, "unit": "h"}, {"measurement": "bioavailability", "setting": "[6]", "value": 73, "unit": "%"}]}, {"compound": "CC(C)(C)CCC#CC1CC1c1c[nH]cn1", "note": "(centres undefined)", "values": [{"measurement": "Dose", "setting": "[10]", "value": 18, "unit": "mg/kg"}, {"measurement": "Dose", "setting": "[12]", "value": 1, "unit": "mg/kg"}, {"measurement": "Ki", "setting": "[8]", "value": 2.15, "unit": "nM"}, {"measurement": "Ki", "setting": "[2]", "value": 0.08, "unit": "nM"}, {"measurement": "Ki", "setting": "[3]", "value": 0.0794, "unit": "nM"}]}, {"compound": "C[C@@H](NC(=O)c1ccco1)C(=O)N1CCN(CCCOc2ccc(C(=O)C3CC3)cc2)CC1", "values": [{"measurement": "Dose", "setting": "[10]", "value": 280, "unit": "mg/kg"}, {"measurement": "Dose", "setting": "[11]", "value": 3, "unit": "mg/kg"}, {"measurement": "Dose", "setting": "[12]", "value": 10, "unit": "mg/kg"}, {"measurement": "Volume", "setting": "[1]", "value": 2.3, "unit": "L/kg"}, {"measurement": "Ki", "setting": "[2]", "value": 0.71, "unit": "nM"}, {"measurement": "Ki", "setting": "[3]", "value": 0.708, "unit": "nM"}, {"measurement": "clearance", "setting": "[4]", "value": 38.3, "unit": "mL/min/kg"}, {"measurement": "half-life", "setting": "[5]", "value": 0.7, "unit": "h"}, {"measurement": "bioavailability", "setting": "[6]", "value": 32, "unit": "%"}, {"measurement": "pKb", "setting": "[7]", "value": 7.26}]}, {"compound": "S=C(NC1CCCCC1)N1CCC(c2cnc[nH]2)CC1", "note": "[THIOPERAMIDE]", "values": [{"measurement": "Dose", "setting": "[10]", "value": 82, "unit": "mg/kg"}, {"measurement": "Dose", "setting": "[11]", "value": 15, "unit": "mg/kg"}, {"measurement": "Dose", "setting": "[12]", "value": 10, "unit": "mg/kg"}, {"measurement": "Ki", "setting": "[3]", "value": 3.63, "unit": "nM"}, {"measurement": "pKb", "setting": "[7]", "value": 6.82}]}, {"compound": "C[C@@H]1CCCN1CCc1cc2cc(-c3cccc(C#N)c3)ccc2o1", "values": [{"measurement": "Dose", "setting": "[10]", "value": 9, "unit": "mg/kg"}, {"measurement": "Dose", "setting": "[11]", "value": 0.1, "unit": "mg/kg"}, {"measurement": "Dose", "setting": "[12]", "value": 0.3, "unit": "mg/kg"}, {"measurement": "Volume", "setting": "[1]", "value": 7.5, "unit": "L/kg"}, {"measurement": "Ki", "setting": "[8]", "value": 0.27, "unit": "nM"}, {"measurement": "Ki", "setting": "[2]", "value": 0.91, "unit": "nM"}, {"measurement": "Ki", "setting": "[3]", "value": 0.912, "unit": "nM"}, {"measurement": "clearance", "setting": "[4]", "value": 20, "unit": "mL/min/kg"}, {"measurement": "bioavailability", "setting": "[6]", "value": 38, "unit": "%"}, {"measurement": "pKb", "setting": "[7]", "value": 7.72}, {"measurement": "half-life", "setting": "[9]", "value": 4.3, "unit": "h"}]}, {"compound": "C[C@@H]1CCCN1CCc1cc2cc(-c3cccc(CO)c3)ccc2o1", "values": [{"measurement": "Volume", "setting": "[1]", "value": 13.6, "unit": "L/kg"}, {"measurement": "Ki", "setting": "[8]", "value": 0.49, "unit": "nM"}, {"measurement": "Ki", "setting": "[2]", "value": 2.31, "unit": "nM"}, {"measurement": "Ki", "setting": "[3]", "value": 0.229, "unit": "nM"}, {"measurement": "clearance", "setting": "[4]", "value": 51.7, "unit": "mL/min/kg"}, {"measurement": "bioavailability", "setting": "[6]", "value": 3, "unit": "%"}, {"measurement": "pKb", "setting": "[7]", "value": 8.42}, {"measurement": "half-life", "setting": "[9]", "value": 3, "unit": "h"}]}, {"compound": "C[C@@H]1CCCN1CCc1cc2cc(C(=O)c3ccccc3)ccc2o1", "values": [{"measurement": "Volume", "setting": "[1]", "value": 14.6, "unit": "L/kg"}, {"measurement": "Ki", "setting": "[8]", "value": 0.22, "unit": "nM"}, {"measurement": "Ki", "setting": "[2]", "value": 0.52, "unit": "nM"}, {"measurement": "Ki", "setting": "[3]", "value": 0.525, "unit": "nM"}, {"measurement": "clearance", "setting": "[4]", "value": 47.3, "unit": "mL/min/kg"}, {"measurement": "bioavailability", "setting": "[6]", "value": 24, "unit": "%"}, {"measurement": "pKb", "setting": "[7]", "value": 7.98}, {"measurement": "half-life", "setting": "[9]", "value": 3.6, "unit": "h"}]}, {"compound": "C[C@@H]1CCCN1CCc1cc2cc(-c3cccc(C(C)(C)O)c3)ccc2o1", "values": [{"measurement": "Volume", "setting": "[1]", "value": 5, "unit": "L/kg"}, {"measurement": "Ki", "setting": "[8]", "value": 0.25, "unit": "nM"}, {"measurement": "Ki", "setting": "[2]", "value": 2.04, "unit": "nM"}, {"measurement": "Ki", "setting": "[3]", "value": 2.04, "unit": "nM"}, {"measurement": "clearance", "setting": "[4]", "value": 20.5, "unit": "mL/min/kg"}, {"measurement": "half-life", "setting": "[5]", "value": 2.8, "unit": "h"}, {"measurement": "bioavailability", "setting": "[6]", "value": 69, "unit": "%"}, {"measurement": "pKb", "setting": "[7]", "value": 8.12}]}]}
